A selection: hits, their analogues and other compounds. The true share with any hit is near 3.9%.
FID counter: fluorescent intercalator displacement, NS3 helicase counter-screen; actives 0.17% (n = 290,000); DNA fluorescent intercalator displacement, fluorescence; AID 1845; inhibition, % at 7.9 µM; in the data active = inhibition above about 37%;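 note: 0% = vehicle and 100% = reference compound; higher means more ethidium bromide displaced from hairpin DNA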
HCV NS3 hel inh: HCV NS3 helicase inhibition; NS3 helicase DNA unwinding, Cy5 molecular beacon fluorescence; inhibition, % at 10.9 µM; actives 0.56% (n = 290,000);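 active = inhibition above the mean of all tested compounds plus 3 SD, set per campaign, cut at about 35% in these data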;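 note: 0% = DMSO wells and 100% = thioflavine S control wells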
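Assay system: hepatitis C virus NS3 helicase domain fragment enzyme. Also added: annealed dual-labelled DNA beacon duplex, ATP-started. Timing: 1 h reaction at 25 °C, ATP-initiated. Technique: Cy5 fluorescence at 0 and 60 min, beacon hairpin quenching. Evaluation: % inhibition of unwinding. Replication: one well per compound.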
HSP90 inh: inhibitors of HSP90 luciferase refolding in rabbit reticulocyte lysate | luciferase refolding luminescence, 3 h | inhibition, % at 5.6 µM | actives 0.91% (n = 290,000);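 active = inhibition above the screen-wide mean plus 3 SD, computed separately per campaign, cut at about 16% in these data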;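 note: 0% = DMSO wells and 100% = 60 µM geldanamycin wells; inhibitors lower the luminescence because luciferase stays unfolded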
HSF1 activator: increases HSF-1 driven luciferase reporter signal; NIH3T3-HGL HSF-1 luciferase reporter, MG132, 8 h; 100% = twice DMSO control signal; activation, % at 9 µM; actives 1.7% (n = 300,000); AID 504408;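 active = mean replicate activation of at least 50% with a set share of replicates each reaching 50%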;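 note: 0% = median of the neutral control wells and 100% = twice that signal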
HSF1 inh: HSF1 inhibition. activity change, negative = inhibition, % at 7.5 µM (by protocol). NIH3T3-HGL HSE-luciferase, MG132-induced, luminescence 8 h; active compounds read low. actives 0.77% (n = 300,000). AID 2098;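 active = more than half of replicate wells show activity change below -50%, luminescence cut by over half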;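 note: luciferase reports HSF-1 transcriptional activity via heat shock element; 0% = median of DMSO wells and -100% = zero luminescence signal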
HCV core dimer: blocks dimerization of HCV core protein; TR-FRET GST/Flag-core106 dimerization, 1536-well; inhibition, % at 5 µM; actives 0.33% (n = 300,000);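 active = inhibition above the mean of all tested compounds plus 3 SD, set per screening campaign, cut at about 45% in these data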
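Assay system – GST-tagged and Flag-tagged HCV core protein residues 1-106 · Quantity – core106 proteins, GST 13.5 nM and Flag 17 nM · Benchmarks – unlabelled core106 and no-GST-core106 wells · Read-out basis – percent inhibition of core106 dimerization signal · Detection – time-resolved FRET, ex 340 nm, em 617 and 671 nm · Schedule – 4 h at 22.5 °C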
HSP90 inh confirm: HSP90 inhibition, confirmation assay | shares compounds with HSP90 inh | rabbit reticulocyte lysate, luciferase refolding luminescence, 3 h | inhibition, % at 5.9 µM | actives 64% (n = 2,300) | AID 1846; in the data active = inhibition above about 18%;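 note: 0% = vehicle wells and 100% = reference inhibitor wells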
luciferase ctr: firefly luciferase inhibition, HSP90 counter-screen | shares compounds with HSP90 inh | purified native firefly luciferase, luminescence | inhibition, % at 5.9 µM | actives 48% (n = 2,300) | AID 1847;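 active = inhibition above the mean inhibition of all tested sample wells plus 3 SD, cut at about 10% in these data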;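 note: 0% = DMSO with luciferase and 100% = wells lacking luciferase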
Target sequence (P08659 whole entry, looked up): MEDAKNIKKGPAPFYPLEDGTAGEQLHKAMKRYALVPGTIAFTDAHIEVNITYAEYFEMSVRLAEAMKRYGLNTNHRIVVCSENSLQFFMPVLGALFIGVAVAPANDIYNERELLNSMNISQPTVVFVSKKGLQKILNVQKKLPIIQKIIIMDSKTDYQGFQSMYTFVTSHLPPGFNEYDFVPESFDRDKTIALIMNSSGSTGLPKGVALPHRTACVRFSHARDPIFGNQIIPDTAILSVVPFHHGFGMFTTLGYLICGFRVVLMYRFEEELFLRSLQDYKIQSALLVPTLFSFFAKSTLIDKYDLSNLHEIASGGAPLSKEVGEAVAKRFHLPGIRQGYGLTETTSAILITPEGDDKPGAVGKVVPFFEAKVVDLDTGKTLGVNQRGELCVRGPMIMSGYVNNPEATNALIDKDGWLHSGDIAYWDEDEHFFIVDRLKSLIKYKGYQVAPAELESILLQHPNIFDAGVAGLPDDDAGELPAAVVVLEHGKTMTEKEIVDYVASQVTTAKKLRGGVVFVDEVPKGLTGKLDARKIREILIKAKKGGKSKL
* = called active by the depositor.

How did Cn1cnc(S(=O)(=O)N2CCN(C(c3ccc(F)cc3)c3ccc(F)cc3)CC2)c1 do in these assays?
FID counter: -47.9; HCV NS3 hel inh: -16.6; HSP90 inh: -6.8; HSF1 activator: -2.4; HSF1 inh: 7.5; HCV core dimer: 1.3

How did CSCC[C@H](NC(=O)Nc1ccccc1C)C(=O)O do in these assays?
FID counter: 1.3; HCV NS3 hel inh: 4.9; HSP90 inh: -5.1; HSF1 activator: 8.5; HSF1 inh: -0.5; HCV core dimer: -4.0

How did CSc1cc(-c2ccncc2)nc(-c2ccc(Cl)cc2)c1 do in these assays?
FID counter: -16.8; HCV NS3 hel inh: -7.2; HSP90 inh: 0.5; HSF1 activator: 0.8; HSF1 inh: -1.2; HCV core dimer: 8.9

Results for COc1ccc(C)cc1N=Nc1ccc(O)c2ncccc12 ?
FID counter: -9.8; HCV NS3 hel inh: 2.7; HSP90 inh: -2.3; HSF1 activator: -30.4; HSF1 inh: -19.4

What do the screens show for `Cc1ccccc1C(=O)NC(=S)NCCc1ccccc1`?
FID counter: -10.7; HCV NS3 hel inh: 2.9; HSP90 inh: -3.0; HSF1 activator: 2.8; HSF1 inh: 11.0; HCV core dimer: 3.1

How did Cc1ccc(NC(=O)c2ccc3ncsc3c2)cc1S(=O)(=O)N(C)C do in these assays?
FID counter: -13.8; HCV NS3 hel inh: -4.0; HSP90 inh: 18.6*; HSF1 activator: -1.3; HSF1 inh: -5.6; HCV core dimer: 2.3; HSP90 inh confirm: 23.8*; luciferase ctr: 19.6*

What do the screens show for `Cc1cc(C(=O)CSc2nc3ccccc3o2)c(C)n1CC1CCCO1` (stereo unspecified)?
FID counter: -9.2; HCV NS3 hel inh: 1.4; HSP90 inh: 35.0*; HSF1 activator: -51.0; HSF1 inh: -42.6; HCV core dimer: 3.0; HSP90 inh confirm: 42.0*; luciferase ctr: 46.1*

How did CCCS(=O)(=O)c1cnc(C2COc3ccccc3O2)nc1N (stereo unspecified) do in these assays?
FID counter: -13.0; HCV NS3 hel inh: 16.2; HSP90 inh: 92.6*; HSF1 activator: -83.2; HSF1 inh: -80.1*; HCV core dimer: -8.8; HSP90 inh confirm: 87.7*; luciferase ctr: 80.1*

How did COc1cccc(Cn2cccc(NC(=O)NCc3ccccc3)c2=O)c1 do in these assays?
FID counter: -23.9; HCV NS3 hel inh: 1.4; HSP90 inh: 17.9*; HSF1 activator: -0.4; HSF1 inh: 2.3; HCV core dimer: -11.3; HSP90 inh confirm: 2.4; luciferase ctr: -6.1

How did CCOC(=O)CC1COCCN1C(=O)c1ccc2oc(Cc3ccccc3)nc2c1 (stereo unspecified) do in these assays?
FID counter: -39.2; HCV NS3 hel inh: 1.3; HSP90 inh: -4.9; HSF1 activator: 8.5; HSF1 inh: 8.5; HCV core dimer: 6.8

Results for C/C(=N\NC(=O)c1cc2ccccc2cc1O)c1cccs1 ?
FID counter: -7.5; HCV NS3 hel inh: 20.1; HSP90 inh: 22.4*; HSF1 activator: 41.2; HSF1 inh: 37.2; HCV core dimer: -19.2; HSP90 inh confirm: 33.7*; luciferase ctr: 37.9*

How did Cc1cccc(NC(=O)NCCN2CCCCC2)c1 do in these assays?
FID counter: -5.2; HCV NS3 hel inh: -8.1; HSP90 inh: 25.2*; HSF1 activator: -1.7; HSF1 inh: -11.5; HCV core dimer: 4.8; HSP90 inh confirm: -9.2; luciferase ctr: -12.3

What do the screens show for `c1ccc(-c2cn3c(n2)-c2ccccc2C3)cc1`?
FID counter: -2.2; HCV NS3 hel inh: 2.5; HSP90 inh: 18.2*; HSF1 activator: 16.5; HSF1 inh: 3.7; HCV core dimer: -5.5; HSP90 inh confirm: 51.3*; luciferase ctr: 41.6*

How did CCN(CC)CCn1c(=S)[nH]c2ccc(Cl)cc2c1=O do in these assays?
FID counter: 2.3; HCV NS3 hel inh: -0.2; HSP90 inh: 45.5*; HSF1 activator: 22.0; HSF1 inh: -3.2; HCV core dimer: -0.9; HSP90 inh confirm: -6.3; luciferase ctr: -13.3

From PubChem
